Here are results for 2 compounds from ChEMBL document CHEMBL1649258, “Combined inactivation of lon and ycgE decreases multidrug susceptibility by reducing the amount of OmpF porin in Escherichia coli” (2009).

In brackets after ≈: the same amount, converted by molar mass.

In the first assay the test system is Escherichia coli. Briefly: Antibacterial activity against wild-type Escherichia coli AG100 harboring IS186 insertion in lon3 gene and Tn5 insertion in ycgE gene at 26 degC by Etest method. It is filed as functional.
In the case of `CCn1cc(C(=O)O)c(=O)c2ccc(C)nc21` [NALIDIXIC ACID], the MIC (in general, the lowest concentration found to suppress growth) was determined as 3.3 µg/mL (≈ 14.2 µM).
The compound `CN(C)[C@@H]1C(O)=C(C(N)=O)C(=O)[C@@]2(O)C(O)=C3C(=O)c4c(O)cccc4[C@@](C)(O)[C@H]3C[C@@H]12` [TETRACYCLINE] displayed an MIC of 2 µg/mL (≈ 4.5 µM).

The subject of another assay is Escherichia coli. Briefly: Antibacterial activity against wild-type Escherichia coli AG100 harboring IS186 insertion in lon3 gene, Tn5 insertion in ycgE gene, plasmid pET21b and pACT7SP at 26 degC by Etest method. It is filed as functional. Put shortly: (§1)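 MIC by Etest on LB agar at 26°C for the lon ycgE strain with pACT7Sp plus pET21b or pET21b-ompF; plates contained 100 μg/ml ampicillin, 50 μg/ml spectinomycin and 0.1 mM IPTG to induce OmpF; averages of at least four measurements.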
In turn, `CCn1cc(C(=O)O)c(=O)c2ccc(C)nc21` [NALIDIXIC ACID] registered a minimal inhibitory concentration (MIC) of 3 µg/mL (≈ 12.9 µM).

A further assay deals with Escherichia coli. Briefly: Antibacterial activity against wild-type Escherichia coli AG100 harboring Tn5 insertion in ycgE gene at 26 degC by Etest method. It counts as functional.
For the compound `CCn1cc(C(=O)O)c(=O)c2ccc(C)nc21` [NALIDIXIC ACID], the MIC was 3.7 µg/mL (≈ 15.9 µM).
Same read-out and setting: under `CN(C)[C@@H]1C(O)=C(C(N)=O)C(=O)[C@@]2(O)C(O)=C3C(=O)c4c(O)cccc4[C@@](C)(O)[C@H]3C[C@@H]12` [TETRACYCLINE] stands 0.5 µg/mL (≈ 1.13 µM).

Another assay deals with Escherichia coli. As to the kind of experiment: Antibacterial activity against wild-type Escherichia coli AG100 at 26 degC by Etest method. It is filed as functional.
`CCn1cc(C(=O)O)c(=O)c2ccc(C)nc21` [NALIDIXIC ACID] came in with an MIC of 4 µg/mL (≈ 17.2 µM).
Same read-out and setting: the figure for `CN(C)[C@@H]1C(O)=C(C(N)=O)C(=O)[C@@]2(O)C(O)=C3C(=O)c4c(O)cccc4[C@@](C)(O)[C@H]3C[C@@H]12` [TETRACYCLINE] is 0.5 µg/mL (≈ 1.13 µM).

A further assay concerns Escherichia coli. Briefly: Antibacterial activity against wild-type Escherichia coli AG100 harboring IS186 insertion in lon3 gene, Tn5 insertion in ycgE gene, plasmid pET21b carrying ompF gene and pACT7SP at 26 degC by Etest method. It is filed as functional. Put shortly: as §1
The compound `CCn1cc(C(=O)O)c(=O)c2ccc(C)nc21` [NALIDIXIC ACID] had an MIC of 3 µg/mL (≈ 12.9 µM).

For a further assay, the system named is Escherichia coli. Briefly: Antibacterial activity against wild-type Escherichia coli AG100 harboring IS186 insertion in lon3 gene, Tn5 insertion in ycgE gene and plasmid pMPM carrying ompF gene at 26 degC by Etest method. It is filed as functional.
For the compound `CCn1cc(C(=O)O)c(=O)c2ccc(C)nc21` [NALIDIXIC ACID], the minimum inhibitory concentration (MIC) came to 3 µg/mL (≈ 12.9 µM).

For the next assay, the system named is Escherichia coli. As to the kind of experiment: Antibacterial activity against wild-type Escherichia coli AG100 harboring IS186 insertion in lon3 gene at 37 degC by Etest method. It counts as functional.
On to `CCn1cc(C(=O)O)c(=O)c2ccc(C)nc21` [NALIDIXIC ACID], for which 4 µg/mL (≈ 17.2 µM) was the least that counted as inhibitory (MIC).
On the same count and under the same terms, under `CN(C)[C@@H]1C(O)=C(C(N)=O)C(=O)[C@@]2(O)C(O)=C3C(=O)c4c(O)cccc4[C@@](C)(O)[C@H]3C[C@@H]12` [TETRACYCLINE] stands 1 µg/mL (≈ 2.25 µM).

Another assay relates to Escherichia coli. As to the kind of experiment: Antibacterial activity against wild-type Escherichia coli AG100 at 37 degC by Etest method. It counts as functional.
`CCn1cc(C(=O)O)c(=O)c2ccc(C)nc21` [NALIDIXIC ACID] gave an MIC of 4 µg/mL (≈ 17.2 µM).
On the same count and under the same terms, the figure for `CN(C)[C@@H]1C(O)=C(C(N)=O)C(=O)[C@@]2(O)C(O)=C3C(=O)c4c(O)cccc4[C@@](C)(O)[C@H]3C[C@@H]12` [TETRACYCLINE] is 1 µg/mL (≈ 2.25 µM).

The test system of the next assay is Escherichia coli. Briefly: Antibacterial activity against wild-type Escherichia coli AG100 harboring IS186 insertion in lon3 gene, Tn5 insertion in ycgE gene and plasmid pMPM at 26 degC by Etest method. It counts as functional.
Consider `CCn1cc(C(=O)O)c(=O)c2ccc(C)nc21` [NALIDIXIC ACID], for which the minimum inhibitory concentration (MIC) was found to be 3 µg/mL (≈ 12.9 µM).

The next assay concerns Escherichia coli. Briefly: Antibacterial activity against ompF-deficient Escherichia coli AG100 harboring IS186 insertion in lon3 gene and Tn5 insertion in ycgE gene at 26 degC by Etest method. It counts as functional.
Compound `CCn1cc(C(=O)O)c(=O)c2ccc(C)nc21` [NALIDIXIC ACID] displayed an MIC of 3.3 µg/mL (≈ 14.2 µM).
Still for that read-out and setting: the figure for `CN(C)[C@@H]1C(O)=C(C(N)=O)C(=O)[C@@]2(O)C(O)=C3C(=O)c4c(O)cccc4[C@@](C)(O)[C@H]3C[C@@H]12` [TETRACYCLINE] is 2 µg/mL (≈ 4.5 µM).

A further assay has as its system Escherichia coli. Briefly: Antibacterial activity against wild-type Escherichia coli AG100 harboring marR mutant gene at 37 degC by Etest method. It counts as functional.
`CCn1cc(C(=O)O)c(=O)c2ccc(C)nc21` [NALIDIXIC ACID] displayed an MIC of 10.7 µg/mL (≈ 46.1 µM).
`CN(C)[C@@H]1C(O)=C(C(N)=O)C(=O)[C@@]2(O)C(O)=C3C(=O)c4c(O)cccc4[C@@](C)(O)[C@H]3C[C@@H]12` [TETRACYCLINE] displayed a minimal inhibitory concentration (MIC) of 4 µg/mL (≈ 9 µM). This MIC lies about 2.7-fold lower than the previous one.

The test system of the next assay is Escherichia coli. As to the kind of experiment: Antibacterial activity against ompF-deficient Escherichia coli AG100 at 26 degC by Etest method. It is filed as functional.
Take `CCn1cc(C(=O)O)c(=O)c2ccc(C)nc21` [NALIDIXIC ACID]: 3.3 µg/mL (≈ 14.2 µM) was the least that counted as inhibitory (MIC).
On the same count and under the same terms, the figure for `CN(C)[C@@H]1C(O)=C(C(N)=O)C(=O)[C@@]2(O)C(O)=C3C(=O)c4c(O)cccc4[C@@](C)(O)[C@H]3C[C@@H]12` [TETRACYCLINE] is 2 µg/mL (≈ 4.5 µM).

For a further assay, the system named is Escherichia coli. As to the kind of experiment: Antibacterial activity against wild-type Escherichia coli AG100 harboring IS186 insertion in lon3 gene at 26 degC by Etest method. It counts as functional.
For the compound `CCn1cc(C(=O)O)c(=O)c2ccc(C)nc21` [NALIDIXIC ACID], inhibition of growth (MIC) required 3.7 µg/mL (≈ 15.9 µM).
Same read-out and setting: the figure for `CN(C)[C@@H]1C(O)=C(C(N)=O)C(=O)[C@@]2(O)C(O)=C3C(=O)c4c(O)cccc4[C@@](C)(O)[C@H]3C[C@@H]12` [TETRACYCLINE] is 0.5 µg/mL (≈ 1.13 µM).

For another assay, the system named is Escherichia coli. Briefly: Antibacterial activity against ompF-deficient Escherichia coli AG100 harboring IS186 insertion in lon3 gene and Tn5 insertion in ycgE gene at 37 degC by Etest method. It counts as functional.
In turn, `CCn1cc(C(=O)O)c(=O)c2ccc(C)nc21` [NALIDIXIC ACID] registered an MIC of 4 µg/mL (≈ 17.2 µM).
As for `CN(C)[C@@H]1C(O)=C(C(N)=O)C(=O)[C@@]2(O)C(O)=C3C(=O)c4c(O)cccc4[C@@](C)(O)[C@H]3C[C@@H]12` [TETRACYCLINE], 2 µg/mL (≈ 4.5 µM) was the least that counted as inhibitory (MIC).

A further assay concerns Escherichia coli. Briefly: Antibacterial activity against wild-type Escherichia coli AG100 harboring IS186 insertion in lon3 gene and Tn5 insertion in ycgE gene at 37 degC by Etest method. It counts as functional.
As for `CCn1cc(C(=O)O)c(=O)c2ccc(C)nc21` [NALIDIXIC ACID], the MIC came out at 4 µg/mL (≈ 17.2 µM).
The same measure, in the same setting: the figure for `CN(C)[C@@H]1C(O)=C(C(N)=O)C(=O)[C@@]2(O)C(O)=C3C(=O)c4c(O)cccc4[C@@](C)(O)[C@H]3C[C@@H]12` [TETRACYCLINE] is 2 µg/mL (≈ 4.5 µM).

Another assay deals with Escherichia coli. As to the kind of experiment: Antibacterial activity against wild-type Escherichia coli AG100 harboring Tn5 insertion in ycgE gene at 37 degC by Etest method. It is filed as functional.
`CCn1cc(C(=O)O)c(=O)c2ccc(C)nc21` [NALIDIXIC ACID] displayed a minimal inhibitory concentration (MIC) of 4 µg/mL (≈ 17.2 µM).
Same read-out and setting: under `CN(C)[C@@H]1C(O)=C(C(N)=O)C(=O)[C@@]2(O)C(O)=C3C(=O)c4c(O)cccc4[C@@](C)(O)[C@H]3C[C@@H]12` [TETRACYCLINE] stands 1 µg/mL (≈ 2.25 µM).

The next assay has as its system Escherichia coli. As to the kind of experiment: Antibacterial activity against wild-type Escherichia coli AG100 harboring marR mutant gene at 26 degC by Etest method. It counts as functional.
Regarding `CCn1cc(C(=O)O)c(=O)c2ccc(C)nc21` [NALIDIXIC ACID], inhibition of growth (MIC) required 6.7 µg/mL (≈ 28.8 µM).
On the same count and under the same terms, under `CN(C)[C@@H]1C(O)=C(C(N)=O)C(=O)[C@@]2(O)C(O)=C3C(=O)c4c(O)cccc4[C@@](C)(O)[C@H]3C[C@@H]12` [TETRACYCLINE] stands 6 µg/mL (≈ 13.5 µM).

Another assay relates to Escherichia coli. Briefly: Antibacterial activity against ompF-deficient Escherichia coli AG100 at 37 degC by Etest method. It counts as functional.
With `CCn1cc(C(=O)O)c(=O)c2ccc(C)nc21` [NALIDIXIC ACID], the MIC turned out to be 4 µg/mL (≈ 17.2 µM).
In turn, `CN(C)[C@@H]1C(O)=C(C(N)=O)C(=O)[C@@]2(O)C(O)=C3C(=O)c4c(O)cccc4[C@@](C)(O)[C@H]3C[C@@H]12` [TETRACYCLINE] yielded an MIC of 1.83 µg/mL (≈ 4.12 µM).
